# Screening data deposited in PubChem BioAssay by Johns Hopkins Ion Channel Center.
# An excerpt weighted towards active compounds, which were near 3.5% of everything screened.
# MrgX1 allo act = allosterically activates human MrgX1 receptor signaling | MrgX1-HEK293, Fluo-4 calcium flux, FDSS; active compounds read high | B-score at 10 µM | hit rate 0.63% among 310,000;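 active means plate-corrected calcium response at least 3 library SD above typical, normal starting fluorescence, not activating the receptor alone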;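 further: compound read alongside a low EC10 to EC30 dose of BAM8-22 agonist; peak minus trough fluorescence over baseline measured at the second addition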
# Target sequence (Q96LB2 whole entry, looked up): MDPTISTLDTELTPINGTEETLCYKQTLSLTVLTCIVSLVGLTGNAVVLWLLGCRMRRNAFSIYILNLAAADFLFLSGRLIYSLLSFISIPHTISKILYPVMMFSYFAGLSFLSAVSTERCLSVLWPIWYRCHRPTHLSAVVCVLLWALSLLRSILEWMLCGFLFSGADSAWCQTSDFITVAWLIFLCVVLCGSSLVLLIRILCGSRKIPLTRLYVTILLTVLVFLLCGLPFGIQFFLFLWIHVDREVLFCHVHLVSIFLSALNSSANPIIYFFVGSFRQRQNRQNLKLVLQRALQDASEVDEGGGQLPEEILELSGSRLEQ
# MrgX1 ag = agonists of human MrgX1 receptor. Q96LB2. MrgX1-HEK293 cells, Fluo-4 calcium fluorescence, agonist mode; active compounds read high. B-score at 10 µM. hit rate 0.44% among 310,000. AID 588627;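 active means calcium response B-score plate-corrected fluorescence ratio at least 3 library SD, with starting fluorescence B-score inside 5 SD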
#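 System: HEK293 cells stably expressing human MrgX1 receptor; Dosing: test compound in the initial addition of three; Schedule: overnight plating, then 30 min 37 °C plus 30 min room-temperature dye loading; Detection: kinetic calcium dye fluorescence, Fluo-4 NW; Controls: per-plate positive and negative controls for Z′ factor.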
# RGS4 pot = potentiators or activators of RGS4; HEK293 M3R/inducible RGS4, carbachol calcium flux Fluo4; active compounds read low; B-score at 10 µM; hit rate 0.92% among 310,000; AID 463111;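 active means B-score of the integrated calcium signal more than 4 SD below the library mean, with starting fluorescence not abnormally high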;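 further: negative B-score means reduced calcium response which marks RGS4 activation or potentiation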
#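 Material: Inducible-RGS4 HEK293 cells carrying M3 receptor; also added: carbachol at ECmax as muscarinic agonist stimulus; incubation: compound preincubation 20 min at room temperature before agonist; signal: Fluo4-AM (2 µM) calcium-flux fluorescence, kinetic read; measure: integrated calcium ratio converted to B score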
# MrgX1 antag = human MrgX1 receptor antagonism, primary screen; MRGX1-HEK293 calcium flux, Fluo-4, BAM8-22 antagonism; active compounds read low; B-score at 10 µM; hit rate 1.3% among 310,000; AID 588676;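 active means calcium-response B-score plate-corrected more than 3 library SD below zero, starting fluorescence within 5 deviations, no agonist response on first addition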;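 further: peak minus trough fluorescence over baseline after final BAM8-22 challenge near maximal dose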
# RGS4 inh = inhibitors of human RGS4. AID 463165. B-score at 10 µM. hit rate 0.45% among 310,000. P49798. HEK293 M3R/RGS4 inducible, Fluo-4 calcium flux; active compounds read high; triggered by carbachol at its EC20;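 active means B-score, a plate-corrected calcium signal, over three deviations above library mean, with baseline fluorescence within five deviations of library mean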;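 further: RGS4 expression induced by doxycycline in cells with stable M3 receptor; B-score is computed from the integrated fluorescence ratio over baseline after carbachol; higher B-score means a larger calcium signal and so more RGS4 inhibition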
# Target sequence (P49798 whole entry, looked up): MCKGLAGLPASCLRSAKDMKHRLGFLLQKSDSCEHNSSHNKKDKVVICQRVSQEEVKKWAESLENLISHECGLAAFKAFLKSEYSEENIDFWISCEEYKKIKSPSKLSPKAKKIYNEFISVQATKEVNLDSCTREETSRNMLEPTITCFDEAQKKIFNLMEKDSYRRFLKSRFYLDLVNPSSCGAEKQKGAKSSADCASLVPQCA
# MrgX1 ant reconf = confirmation of human MrgX1 receptor antagonists; MrgX1-HEK293, BAM8-22 calcium flux, Fluo-4; active compounds read low; remaining BAM8-22 calcium response % of control (active compounds read low), % at 10 µM; hit rate 19% among 2,300; shares compounds with MrgX1 antag;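 active means remaining agonist calcium response no higher than 100% minus 3 SD of agonist-only control wells, with starting fluorescence near control levels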;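 further: agonist BAM8-22 given at a near maximal EC90 to ECmax level; peak minus minimum fluorescence divided by baseline after agonist addition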
# HEK293 Ca flux = MrgX1 antagonist counter-screen hit in parental HEK293 cells | shares compounds with MrgX1 antag | Fluo-4 calcium fluorescence, FDSS | fluorescence ratio F(max-min)/F0 at 10 µM | hit rate 2% among 4,000;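 active means duplicate-averaged calcium fluorescence ratio at least three times the standard deviation of buffer wells, a nonspecific response in parental cells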
# HEK293 Ca counter = counter-screen for MrgX1 allosteric activators: effect in parental HEK293 cells | shares compounds with MrgX1 antag | parental HEK293 calcium flux, Fluo-4 fluorescence ratio; active compounds read high | fluorescence ratio F(max-min)/F0 at 10 µM | hit rate 0.4% among 4,000 | AID 624114;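 active means calcium fluorescence ratio, averaged over duplicates, at least 3 SD of the buffer-well ratio, meaning a nonspecific response in receptor-free cells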;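 further: untransfected parental HEK293 lacking MrgX1 used as counterscreen for MrgX1 allosteric activators; fluorescence change taken during the second addition on a kinetic imager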
# HEK293 Ca cntr2 = activity in parental HEK293 cells lacking MrgX1 receptor. shares compounds with MrgX1 antag. hit rate 8.7% among 4,000. Fluo-4 calcium fluorescence (FDSS); active compounds read high. fluorescence ratio F(max-min)/F0 at 10 µM;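 active means calcium fluorescence ratio at least three times the spread of buffer wells, meaning a non-specific response in parental cells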
# * marks the source's active call; other numbers are inactive results; i = inactive; / = no result shown; ! = not confirmed by another sample.
SMILES,MrgX1 allo act,MrgX1 ag,RGS4 pot,MrgX1 antag,RGS4 inh,MrgX1 ant reconf,HEK293 Ca flux,HEK293 Ca counter,HEK293 Ca cntr2
O=C(CN1C(=O)/C(=C\c2cccc(Cl)c2)Oc2ccccc21)N1CCN(c2ccccn2)CC1,i,i,i,i,i,/,/,/,/
Cc1ccccc1C(=O)NC1CCN(C(=O)Nc2ccccc2Cl)CC1,i,i,i,i,i,/,/,/,/
COC(=O)c1c(C)oc(C)c(C(=O)OC)c1=O,i,i,i,-6.99*,i,i,i,i,i
O=C(CN1CCCC1)Nc1c(Cl)cccc1Cl,i,i,i,i,i,/,/,/,/
CCN(CC)CCN1C(=O)Cn2c(C)c(C)c3cccc1c32,i,i,i,-4.96*!,i,i,i,i,i
CC1CCCCN1C(=O)CSc1nnc(-c2ccco2)n1CC1CCCO1 (stereo not drawn),i,i,i,-7*,i,i,i,i,i
O=C(CCNC(=O)c1ccccc1Cl)Nc1nc(-c2ccc(F)cc2)cs1,i,i,i,-5.45*,i,i,i,i,i
CCC(Sc1ncccc1C(=O)O)C(=O)N1CCCC1 (stereo not drawn),i,i,i,i,i,/,/,/,/
Cc1cccc(C(=O)NCC(c2cccs2)N2CCOCC2)c1 (stereo not drawn),i,i,i,i,i,/,/,/,/
Cc1noc(C)c1CSCC(=O)N(C)CC(=O)Nc1ccc(F)c(F)c1F,i,i,i,i,i,/,/,/,/
O=C(CN(c1ccccn1)S(=O)(=O)c1ccc(F)cc1)Nc1ccc(F)cc1F,i,i,i,-5.65*,i,i,i,i,i
Cc1ccc(C)c(C(=O)COC(=O)c2ccccc2N2C(=O)C3C4CCC(C4)C3C2=O)c1 (stereo not drawn),i,i,i,-6*,i,i,i,i,i
COC1CCN(C(=O)CC2C(=O)NCCN2CC2CCCCC2)CC1 (stereo not drawn),i,i,i,-5.31*,i,i,i,i,i
Cc1ccc(C23CC4CC(CC(C(=O)NC(C)C(N)=O)(C4)C2)C3)cc1 (stereo not drawn),i,i,i,i,i,/,/,/,/
O=C(Cc1c(O)c2ccccc2[nH]c1=O)NC1CCCCCCC1,i,i,i,-8.43*,i,i,i,i,i
CCCNc1c(F)c(F)c2c(C)c3ccccc3nc2c1F,i,i,-7.49*,-6.04*,i,i,0.364*,i,89.9*
COc1cccc(N(CC(=O)NC2CCCCC2)C(=O)CCCC(=O)Nc2ccccn2)c1,i,i,i,i,i,/,/,/,/
CC(C)CN(C(=O)c1ccco1)C1CCS(=O)(=O)C1 (stereo not drawn),i,i,i,-4.85*,i,i,i,i,i
CCCNC(=O)C(NS(=O)(=O)c1cccc2nsnc12)c1ccccc1 (stereo not drawn),i,i,i,-6.9*,i,i,i,i,i
Cc1[nH]n(-c2ccccc2)c(=O)c1C1(C(F)(F)F)C(=O)N(c2ccc(F)cc2)C2=C1C(=O)CC(C)(C)C2 (stereo not drawn),i,i,i,i,i,/,/,/,/
CC(C)CCn1cnc2c([nH]c3cccc(Cl)c32)c1=O,i,i,i,-5.78*,i,i,i,i,i
O=C(NC1CCCN(c2ccc(C(F)(F)F)cn2)C1)c1cc(Cl)ccc1F (stereo not drawn),i,i,i,-6.65*,i,i,i,i,i
COC(=O)c1ccccc1NC(=O)CSc1n[nH]c(-c2ccco2)n1,i,i,i,i,i,/,/,/,/
COc1cccc(CC2(CO)CCCN(Cc3cn[nH]c3-c3ccccc3)C2)c1 (stereo not drawn),i,i,i,-5.01*,i,72.3%*,i,i,i
Cc1nn(Cc2ccc(F)cc2)c2sc(C(=O)Nc3nccs3)cc12,i,i,i,-4.68*,i,i,i,i,i
SMILES,MrgX1 allo act,MrgX1 ag,RGS4 pot,MrgX1 antag,RGS4 inh,MrgX1 ant reconf,HEK293 Ca flux,HEK293 Ca counter,HEK293 Ca cntr2
COc1ccc(CNC(=O)CSc2nc3ccc(N)cc3s2)cc1,i,i,i,i,i,/,/,/,/
CC1(C)C(C=C(Cl)Cl)C1C(=O)N1CCN(c2ccccc2)CC1 (stereo not drawn),i,i,i,-6.59*,i,i,i,i,i
N#Cc1ccc(OCC(=O)Nc2cccc(S(=O)(=O)NC3=NCCCCC3)c2)cc1,i,i,i,i,i,/,/,/,/
Cc1ccc2oc(-c3cccc(N)c3)nc2c1,i,i,i,-6.24*,i,i,i,i,i
O=C(Nc1ccc(-c2ccccc2)cc1)c1ccc2c(c1)S(=O)(=O)c1ccccc1C2=O,i,i,i,-4.69*,i,i,i,i,i
CCN1CNC(=S)N(c2cc(C)ccc2C)C1,i,i,i,-5.84*,i,i,i,i,i
COc1ccc(CNC(=O)CCC2N=C3c4ccccc4N=C(SCC(=O)NCC4CCCO4)N3C2=O)cc1 (stereo not drawn),i,i,i,i,i,/,/,/,/
COc1ccc(-c2csc3nc(C)nc(N4CCN(C(C)=O)CC4)c23)cc1OC,i,i,i,i,i,/,/,/,/
CCOC(=O)CSc1ncnc2c1c(-c1ccccc1)cn2-c1ccc(OC)cc1,i,i,i,-5.78*,i,70.9%*,i,i,i
COc1ccc(-c2cnnc(N/N=C/c3ccc(O)cc3)n2)cc1,i,i,i,i,i,/,/,/,/
Cc1ccc(-c2cc(C(F)F)n3ncc(C(=O)N4CCc5ccccc54)c3n2)cc1,i,i,i,i,i,/,/,/,/
